High-throughput results: PubChem, several laboratories
ASAP1 inh – inhibitors of human ASAP1 ArfGAP activity, primary screen, biochemical, fluorescence polarization. actives 0.19% (n = 360,000). Arf-GAP with SH3 domain, ANK repeat and PH domain-containing protein 1 (Homo sapiens), …. ASAP1-stimulated ARF1 GTP hydrolysis, GDP FP detection. inhibition, % at 16.5 µM; in the data active means inhibition above about 25%
Target sequence (Q9ULH1 325-724 limits assumed): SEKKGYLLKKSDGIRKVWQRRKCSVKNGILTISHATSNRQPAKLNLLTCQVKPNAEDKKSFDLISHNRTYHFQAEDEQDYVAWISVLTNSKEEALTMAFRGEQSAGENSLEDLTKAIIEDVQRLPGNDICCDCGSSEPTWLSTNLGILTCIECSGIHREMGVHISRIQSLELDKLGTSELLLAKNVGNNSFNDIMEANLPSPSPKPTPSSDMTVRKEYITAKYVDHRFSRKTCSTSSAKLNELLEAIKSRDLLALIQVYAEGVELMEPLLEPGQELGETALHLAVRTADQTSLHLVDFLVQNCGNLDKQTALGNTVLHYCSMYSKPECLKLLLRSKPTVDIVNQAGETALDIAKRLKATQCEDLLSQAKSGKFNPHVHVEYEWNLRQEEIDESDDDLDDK
ARFGAP1 inh – inhibitors of rat ARFGAP1 GAP activity, primary screen, biochemical, fluorescence polarization, GDP tracer. Arfgap1-stimulated ARF1 GTP hydrolysis, GDP FP detection. inhibition, % at 16.5 µM. actives 0.26% (n = 360,000). AID 651572, 2012. ADP-ribosylation factor GTPase-activating protein 1 (Rattus norvegicus), Q62848;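 active means inhibition above a per-plate limit, mean inhibition of low control wells plus 3 SD, cut at about 25% in these data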
Target sequence (Q62848 1-136 limits assumed): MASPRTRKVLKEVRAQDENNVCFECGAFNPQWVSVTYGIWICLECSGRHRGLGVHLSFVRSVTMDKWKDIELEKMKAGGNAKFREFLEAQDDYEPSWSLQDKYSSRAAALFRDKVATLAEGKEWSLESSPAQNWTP
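System: truncated rat Arfgap1 GAP domain / Benchmarks: high control wells lacking Arfgap1, low control full reaction with DMSO / Times: compound-enzyme preincubation 20 min, reaction 120 min, detection 60 min, 25 °C / Repeats: one replicate per compound / Also added: human ARF1(Δ1-17)-GTP substrate / Measured by: Tracer-displacement fluorescence polarization with EDTA stop, 620/688 nm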
SMARCA2 activ – SMARCA2 (BRM) function activators, primary screen, cell-based, luminescence, high throughput. MG213 cells, MMTV-luciferase reporter, dexamethasone, overnight. activation, % at 9.1 µM. actives 1% (n = 370,000). AID 652017, 2013; in the data active means activation above about 7.8%
esBAF inh – Bmi1 luciferase reporter increase in mESCs, primary screen, esBAF inhibitor project, mouse ES cells, Bmi1 luciferase knock-in, single point. 24 h; 100% = twice the neutral-well signal. reporter increase, % at 12.5 µM. actives 2% (n = 350,000). AID 602393, 2012; in the data active means activation above about 40%;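 further: a rise in the Bmi1 reporter signal indicates esBAF inhibition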
SMARCA2 act conf – SMARCA2 (BRM) function activators, confirmation, cell-based, luminescence, triplicate; shares compounds with SMARCA2 activ; MG213 cells, MMTV-luciferase with dexamethasone, overnight; MG213 cells expressing E1A, Rb sequestered; DMSO wells 0%, reference activator 100%; activation, % at 9.1 µM; actives 30% (n = 3,500); AID 652260, 2013;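 active means activation above its plate's cutoff, the mean activation of tested wells plus 3 SD, cut at about 7.9% in these data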
GAL4-VP16 Luc – GAL4-VP16 luciferase reporter activation, counter-screen for SMARCA2 (BRM) activator project, cell-based, pG5luc, luminescence, high throughput. shares compounds with SMARCA2 activ. HEK293 GAL4-VP16 pG5luc reporter; scaled: DMSO wells 0%, SAHA wells 100%. activation, % at 9.1 µM. actives 41% (n = 3,500). AID 686939, 2013;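 active means activation above the solvent-only control well mean plus 3 SD, averaged across control plates, cut at about 5.2% in these data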
Of the large screens only hits and unclear results are named; the others gave an inactive call (follow-up assays come after a bar, where shown). Most compounds without a hit are left out; they make up all but 2.6% or so of the library.

C=CCSc1nnc(NC(=O)C2=COCCO2)s1	SMARCA2 activ 8.0 | SMARCA2 act conf 8.2 | GAL4-VP16 Luc 10.6
CN(C)c1ccc(Cl)c(NC(N)=S)c1	SMARCA2 activ 8.2 | SMARCA2 act conf inactive | GAL4-VP16 Luc inactive
COc1ccc(-n2c(CN3CCC(C(N)=O)CC3)nc3ccc([N+](=O)[O-])cc3c2=O)c(OC)c1	SMARCA2 activ 8.0 | SMARCA2 act conf inactive | GAL4-VP16 Luc inactive
O=C(C[C@H]1CC[C@H]2[C@@H](COC[C@@H](O)CN2Cc2ccccc2F)O1)N[C@@H]1CCN(Cc2ccccc2)C1	none (no result: ASAP1 inh, ARFGAP1 inh, SMARCA2 activ)
CCc1ccc(OCC(=O)Nc2ncn[nH]2)cc1	SMARCA2 activ 8.1 | SMARCA2 act conf 11.4 | GAL4-VP16 Luc 8.7
Nc1c(C(=O)C2CC2)sc2nc3c(cc12)CCC3	SMARCA2 activ 8.5 (no result: esBAF inh) | SMARCA2 act conf 13 | GAL4-VP16 Luc 9.7
O=C(CCSCc1ccccc1F)N1CCN(c2ccccn2)CC1	SMARCA2 activ 11.6 (no result: esBAF inh) | SMARCA2 act conf inactive | GAL4-VP16 Luc 5.7
Cc1ccc(S(=O)(=O)N[C@H]2CC[C@@H](CC(=O)NCCCN(C)C)O[C@@H]2CO)cc1	none (no result: ASAP1 inh, ARFGAP1 inh, SMARCA2 activ)
COc1ccc(S(=O)(=O)Nc2ccc3c(c2)CC(=O)N([C@@H](C)CO)C[C@@H](C)[C@@H](CN(C)C(=O)Nc2ccccc2)O3)cc1	none (no result: ASAP1 inh, ARFGAP1 inh, SMARCA2 activ)
COc1nc(Nc2ccc(O)cc2)nc(OC(C(F)(F)F)C(F)(F)F)n1	none
O=C(CSc1nnc(-c2cccnc2)o1)Nc1nccs1	SMARCA2 activ 9.1 | SMARCA2 act conf inactive | GAL4-VP16 Luc inactive
c1ccc(CCc2ccccc2-c2nc(-c3cccnc3)no2)cc1	none
CC(C)c1cc(C(=O)Nc2ccc3c(c2)OCO3)no1	SMARCA2 activ 8.0 | SMARCA2 act conf inactive | GAL4-VP16 Luc 9.1
CCOC(=O)c1c(C)[nH]c(N=Nc2ccc(OC)cc2)c1C	SMARCA2 activ 9.3 (no result: esBAF inh) | SMARCA2 act conf inactive | GAL4-VP16 Luc 7.7
C[C@H]1CN([C@@H](C)CO)C(=O)c2cc(C#Cc3ccccc3F)cnc2O[C@@H]1CN(C)C(=O)Cc1cccnc1	none (no result: ASAP1 inh, ARFGAP1 inh, SMARCA2 activ)
O=C(NC(=S)Nc1cccnc1Cl)c1ccc(Cl)cc1	SMARCA2 activ 9.9, esBAF inh inconclusive | SMARCA2 act conf inactive | GAL4-VP16 Luc 8.9
O=C(Nc1cccc(Cl)c1)N[C@H]1CC[C@@H](CCNC(=O)C2CCC2)O[C@@H]1CO	none (no result: ASAP1 inh, ARFGAP1 inh, SMARCA2 activ)
COc1ccccc1CC(=O)N1CCC(CCC(=O)NC2CC2)CC1	SMARCA2 activ 8.8 | SMARCA2 act conf inactive | GAL4-VP16 Luc inactive
COc1ccc(NC(=O)c2ccc([N+](=O)[O-])o2)cc1	SMARCA2 activ 12.4 | SMARCA2 act conf 29.2 | GAL4-VP16 Luc inactive
CCOC(=O)c1ccc(-n2c(CN3CCC(O)CC3)nc3ccc([N+](=O)[O-])cc3c2=O)cc1	SMARCA2 activ 19.2 | SMARCA2 act conf 9.5 | GAL4-VP16 Luc inactive
COc1ccc(C2C(C#N)=C(N)N(c3cccnc3)C3=C2C(=O)CC(C)(C)C3)cc1OC (stereo not drawn)	SMARCA2 activ 9.2 (no result: esBAF inh) | SMARCA2 act conf inactive | GAL4-VP16 Luc inactive
C[C@H]1CN([C@@H](C)CO)C(=O)c2cc(NC(=O)Nc3ccc(F)cc3)ccc2O[C@@H]1CN(C)Cc1ccncc1	none (no result: ASAP1 inh, ARFGAP1 inh, SMARCA2 activ)
Cn1c(=O)c2cc(S(=O)(=O)NC(C(=O)Nc3cccnc3)c3ccccc3)ccc2n(C)c1=O (stereo not drawn)	SMARCA2 activ 10 | SMARCA2 act conf inactive | GAL4-VP16 Luc inactive
C[C@@H]1CCCCO[C@H](CN(C)C(=O)C2CCCCC2)[C@@H](C)CN([C@@H](C)CO)C(=O)c2cc(NC(=O)Nc3ccc(C(F)(F)F)cc3)ccc2O1	none (no result: ASAP1 inh, ARFGAP1 inh, SMARCA2 activ)
CCCNC(=O)NC[C@H]1[C@@H](c2ccc(C3=CCCC3)cc2)[C@H](CO)N1C(C)=O	none (no result: ASAP1 inh, ARFGAP1 inh, SMARCA2 activ)
C[C@@H]1CN([C@H](C)CO)C(=O)c2cc(NS(=O)(=O)c3cccs3)ccc2O[C@@H]1CN(C)Cc1ccncc1	none (no result: ASAP1 inh, ARFGAP1 inh, SMARCA2 activ)
CCN(CC)CCn1c2ccccc2c2nc3ccccc3nc21	SMARCA2 activ 34.2, esBAF inh 78.1 | SMARCA2 act conf 110.5 | GAL4-VP16 Luc inactive
CCC(=O)Nc1cc(C(=O)OCC(=O)c2ccccc2)ccc1C	SMARCA2 activ 11.1 (no result: esBAF inh) | SMARCA2 act conf inactive | GAL4-VP16 Luc 7.7
C[C@H](CO)N1C[C@H](C)[C@H](CN(C)C(=O)[C@H]2CCCN2C)OCc2ccccc2-c2c(n(C)c3ccccc23)C1=O	none (no result: ASAP1 inh, ARFGAP1 inh, SMARCA2 activ)
Cc1ccc(C)c(OCC(=O)O/N=C(\N)c2ccccn2)c1	SMARCA2 activ 9.2, esBAF inh 72.1 | SMARCA2 act conf inactive | GAL4-VP16 Luc 8.2
COc1ccc(C(=O)c2ccccc2)cc1	none (no result: esBAF inh)
CCCC#Cc1cnc2c(c1)C(=O)N([C@@H](C)CO)C[C@@H](C)[C@@H](CN(C)C(=O)c1ccc(F)cc1)O2	none (no result: ASAP1 inh, ARFGAP1 inh, SMARCA2 activ)
O=C(/C=C/c1ccc(Cl)cc1)NC(=S)Nc1ccc(C(=O)O)cc1	none
Cc1ccc(CSc2nnc(-c3ccncc3)n2N)cc1	SMARCA2 activ 8.8 (no result: esBAF inh) | SMARCA2 act conf inactive | GAL4-VP16 Luc inactive
CCOC(=O)CCNC(=O)Nc1ccc2nc(C)n(Cc3ccc(Cl)cc3)c(=O)c2c1	none
COc1ccc(-c2cc(-c3ccccc3O)[nH]n2)cc1OC	SMARCA2 activ 13, esBAF inh 87 | SMARCA2 act conf 18 | GAL4-VP16 Luc 14
O=C1NC(=Nc2ccccc2)S/C1=C\c1cccs1	SMARCA2 activ 12.6 (no result: esBAF inh) | SMARCA2 act conf 15.3 | GAL4-VP16 Luc 6.8
COc1ccc(NC(=O)Nc2cccc3c2O[C@@H](CN(C)S(=O)(=O)c2cn(C)cn2)[C@H](C)CN([C@H](C)CO)C3=O)cc1	none (no result: ASAP1 inh, ARFGAP1 inh, SMARCA2 activ)
C[C@H]1CN([C@@H](C)CO)C(=O)c2cc(NS(=O)(=O)c3cccs3)ccc2O[C@H]1CN(C)S(=O)(=O)c1cccs1	none (no result: ASAP1 inh, ARFGAP1 inh, SMARCA2 activ)
CCOC(=O)c1cn2nc(Oc3ccc(C)cc3)ccc2n1	SMARCA2 activ 15 (no result: esBAF inh) | SMARCA2 act conf inactive | GAL4-VP16 Luc inactive
